Tests used:
[1] = target: T1, Calpain-1 catalytic subunit (Sus scrofa, UniProt P35750); assay: The compound was evaluated for inhibition of Calpain 1 from porcine erythrocytes; format: cell-based
T1 sequence (P35750 whole entry): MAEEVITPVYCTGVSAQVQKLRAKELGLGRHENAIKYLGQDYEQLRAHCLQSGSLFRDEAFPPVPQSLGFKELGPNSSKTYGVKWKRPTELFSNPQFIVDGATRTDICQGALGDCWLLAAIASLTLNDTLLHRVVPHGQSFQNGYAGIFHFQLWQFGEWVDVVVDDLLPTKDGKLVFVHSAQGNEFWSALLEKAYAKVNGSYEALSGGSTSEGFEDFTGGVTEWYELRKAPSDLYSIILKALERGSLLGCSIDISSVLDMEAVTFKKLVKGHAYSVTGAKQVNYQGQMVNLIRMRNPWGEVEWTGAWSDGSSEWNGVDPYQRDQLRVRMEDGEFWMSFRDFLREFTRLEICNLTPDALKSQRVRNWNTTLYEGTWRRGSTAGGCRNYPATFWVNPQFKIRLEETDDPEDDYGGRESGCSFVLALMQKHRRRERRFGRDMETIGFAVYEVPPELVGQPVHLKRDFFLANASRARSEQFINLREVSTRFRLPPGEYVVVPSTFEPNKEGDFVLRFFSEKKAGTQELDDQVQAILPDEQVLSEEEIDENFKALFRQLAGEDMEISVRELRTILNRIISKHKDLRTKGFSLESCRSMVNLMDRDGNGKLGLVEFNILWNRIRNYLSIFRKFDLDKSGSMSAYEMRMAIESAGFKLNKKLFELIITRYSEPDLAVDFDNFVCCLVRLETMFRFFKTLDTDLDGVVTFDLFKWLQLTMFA
Summary of the method: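 Substrate was Suc-Leu-Tyr-AMC at two concentrations, inhibitor varied, and 5 mM CaCl2 started the reaction. Fluorescence increase (ex 370, em 440 nm) was read at ambient temperature. Ki came from Dixon plots of triplicate means.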

[2] = target: Cathepsin B (Homo sapiens, UniProt P07858); assay: The compound was evaluated for inhibition of cathepsin B from human liver
Summary of the method: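 Cathepsin B from human liver, assayed in 20 mM NaOAc pH 5.2, 0.5 mM DTT, 2% DMSO. Ki was obtained from Dixon plots (1/v versus inhibitor concentration, intersecting lines) using the average of triplicate assays.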

[3] = Selectivity ratio of Ki values for cathepsin B inhibition by those for calpain I inhibition

Ki [1] | Ki [2] | Selectivity ratio [3] | Compound
40 µM | 4.56 µM | 0.1 | CC(C)[C@@H]1C[C@]1(NC(=O)OCc1ccccc1)C(=O)N[C@@H](Cc1ccccc1)C(=O)C(=O)NCCc1ccccc1
0.75 µM | 6.78 µM | 9 | CC(C)[C@@H]1C[C@@]1(NC(=O)OCc1ccccc1)C(=O)N[C@@H](Cc1ccccc1)C(=O)C(=O)NCCc1ccccc1

Second part, the compound before the results:

Compound | Ki [1] | Ki [2] | Selectivity ratio [3]
CC(C)[C@H]1C[C@]1(NC(=O)OCc1ccccc1)C(=O)N[C@@H](Cc1ccccc1)C(=O)C(=O)NCCc1ccccc1 | 6.15 µM | 1.26 µM | 0.2
CC(C)[C@H]1C[C@@]1(NC(=O)OCc1ccccc1)C(=O)N[C@@H](Cc1ccccc1)C(=O)C(=O)NCCc1ccccc1 | 11.1 µM | 5.05 µM | 0.5
CC(C)C[C@H](NC(=O)OCc1ccccc1)C(=O)N[C@@H](Cc1ccccc1)C(=O)C(=O)NCCc1ccccc1 | 0.07 µM | 0.3 µM | 4
